Experimental data reported in ChEMBL document CHEMBL2311344, “Development of an in vivo active, dual EP1 and EP3 selective antagonist based on a novel acyl sulfonamide bioisostere” (Bioorg Med Chem Lett, 2013).
The source made the active and inactive calls. The calls are words filed in the database; no cut-off is given here.

Experiments:
[1] = target: Prostaglandin E2 receptor EP4 subtype (Mus musculus, UniProt P32240); experiment: Antagonist activity at mouse EP4 receptor
Summary of the method: (§1)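 Affinity at mouse EP2, EP3 and EP4 is given as pKI. Signalling through mouse TP is given as pIC50. Mean ± SEM of at least three independent experiments, each run in triplicate.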

[2] = target: T1, Prostaglandin E2 receptor EP3 subtype (Mus musculus, UniProt P30557); experiment: Antagonist activity at mouse EP3 receptor; summary of the method: as §1
T1 sequence (P30557 whole entry): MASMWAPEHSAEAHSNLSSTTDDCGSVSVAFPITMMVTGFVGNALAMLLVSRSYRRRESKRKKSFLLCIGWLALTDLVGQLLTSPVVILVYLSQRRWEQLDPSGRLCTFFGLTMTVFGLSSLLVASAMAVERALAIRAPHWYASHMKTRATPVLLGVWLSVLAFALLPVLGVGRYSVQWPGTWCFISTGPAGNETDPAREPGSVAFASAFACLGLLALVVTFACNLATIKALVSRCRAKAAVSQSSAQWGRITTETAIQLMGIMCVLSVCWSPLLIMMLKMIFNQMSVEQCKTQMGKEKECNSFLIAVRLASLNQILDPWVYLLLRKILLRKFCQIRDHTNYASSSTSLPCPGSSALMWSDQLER

Thromboxane A2 receptor = target: T2, Thromboxane A2 receptor (Mus musculus, UniProt P30987); experiment: Antagonist activity at mouse TP receptor; summary of the method: as §1
T2 sequence (P30987 whole entry): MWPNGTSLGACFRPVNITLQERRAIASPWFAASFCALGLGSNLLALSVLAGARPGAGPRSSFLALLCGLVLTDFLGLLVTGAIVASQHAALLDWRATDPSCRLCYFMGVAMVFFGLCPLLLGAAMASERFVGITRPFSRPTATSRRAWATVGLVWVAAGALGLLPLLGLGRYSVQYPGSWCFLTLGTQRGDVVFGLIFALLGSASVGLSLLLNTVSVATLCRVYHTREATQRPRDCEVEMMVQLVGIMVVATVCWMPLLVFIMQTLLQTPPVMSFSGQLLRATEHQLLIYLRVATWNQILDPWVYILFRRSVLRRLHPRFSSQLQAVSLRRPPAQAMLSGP

[3] = target: T3, Prostaglandin E2 receptor EP1 subtype (Mus musculus, UniProt P35375); experiment: Antagonist activity at mouse EP1 receptor expressed in CHOK1 cells assessed as inhibition of 17PTPGE2-induced calcium influx; assay type: functional, cell-based, CHO-K1
T3 sequence (P35375 whole entry): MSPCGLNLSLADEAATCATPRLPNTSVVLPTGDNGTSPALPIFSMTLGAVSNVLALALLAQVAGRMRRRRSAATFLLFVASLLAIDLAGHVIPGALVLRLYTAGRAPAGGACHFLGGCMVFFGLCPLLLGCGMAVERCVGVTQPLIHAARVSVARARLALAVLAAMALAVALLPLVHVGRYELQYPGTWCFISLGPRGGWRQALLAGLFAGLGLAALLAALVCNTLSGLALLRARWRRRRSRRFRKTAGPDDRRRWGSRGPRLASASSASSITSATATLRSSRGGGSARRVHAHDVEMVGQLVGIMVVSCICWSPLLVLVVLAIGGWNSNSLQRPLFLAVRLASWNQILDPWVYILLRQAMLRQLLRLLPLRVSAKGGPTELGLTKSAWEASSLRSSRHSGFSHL
Summary of the method: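 CHOk1 cells expressing mouse EP1 were treated with six antagonist concentrations, then challenged with a concentration range of the EP1 agonist 17-phenyl-ω-trinor PGE2. pKD/KD came from transformed Schild regression of the concentration-response curves. Mean ± SEM of at least two independent experiments, each in duplicate.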

[4] = target: Prostaglandin E2 receptor EP2 subtype (Mus musculus, UniProt Q62053); experiment: Antagonist activity at mouse EP2 receptor; summary of the method: as §1
Prostaglandin E2 receptor EP2 subtype, sequence (Q62053 whole entry): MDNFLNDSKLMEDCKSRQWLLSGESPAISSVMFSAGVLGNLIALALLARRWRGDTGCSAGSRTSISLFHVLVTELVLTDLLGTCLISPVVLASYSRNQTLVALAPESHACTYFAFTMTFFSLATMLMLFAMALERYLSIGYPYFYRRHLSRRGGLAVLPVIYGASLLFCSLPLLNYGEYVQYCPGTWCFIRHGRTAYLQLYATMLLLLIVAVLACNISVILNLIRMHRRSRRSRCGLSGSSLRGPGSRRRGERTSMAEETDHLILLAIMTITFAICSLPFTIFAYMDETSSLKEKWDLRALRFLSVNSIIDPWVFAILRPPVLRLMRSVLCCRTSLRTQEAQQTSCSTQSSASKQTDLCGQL

Mus musculus [5] = experiment: Tmax in mouse at 5 mg/kg, sc; assay type: ADME, organism-based; set-up: dose 5 mg/kg, route subcutaneous; details: in vivo
Summary of the method: (§2)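 Subcutaneous dose of 5 mg/kg in mice (n = 3). Plasma sampled intermittently to build a concentration-time profile. Cmax, tmax and AUC were taken from that profile.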

Plasma = experiment: Fraction unbound in mouse plasma; assay type: ADME, cell-free
Mus musculus [6] = experiment: Antihypertensive activity in mouse assessed as 17PTPGE2-induced mean arterial pressure at 5 mg/kg, sc administered 2 hr prior to 17PTPGE2-challenge (reference value: 50.3 +/- 5.5 mmHg); assay type: functional, Artery; details: route subcutaneous
Summary of the method: (§3)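 Mice were anesthetized, with the left common carotid artery and right jugular vein cannulated. Arterial pressure was recorded directly via the carotid catheter. Test agent or vehicle was given 5 mg/kg sc. After 2 h, an IV bolus went through the jugular catheter: 20 μg/kg 17-phenyl-ω-trinor PGE2 (EP1) or 10 μg/kg sulprostone (EP3). Read-out was change in MAP. n = 3 per group; two-tailed Student's t test.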

Mus musculus [7] = experiment: Antihypertensive activity in mouse assessed as sulprostone-induced mean arterial pressure at 5 mg/kg, sc administered 2 hr prior to sulprostone-challenge (reference value: 53.3 +/- 2.3 mmHg); assay type: functional, Artery; details: route subcutaneous; summary of the method: as §3
[8] = Drug metabolism in mouse liver microsomes assessed as cytochrome P450-mediated benzylic oxidation; assay type: ADME, Microsome
Mus musculus [9] = experiment: Antihypertensive activity in mouse assessed as effect on phenylephrine-induced vasopressor activity at 5 mg/kg, sc administered 2 hrs prior to phenylephrine-challenge; assay type: functional, organism-based; set-up: dose 5 mg/kg
Summary of the method: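 In the same anesthetized, carotid/jugular-cannulated mouse preparation, phenylephrine 10 μg/kg was given as an IV bolus 2 h after 5 mg/kg sc pretreatment. The change in arterial pressure served as the non-EP vasoconstriction control.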

[10] = Drug metabolism in mouse liver microsomes assessed as esterase-mediated sulfonamide hydrolysis; assay type: ADME, Microsome
[11] = Drug metabolism in mouse liver microsomes assessed as cytochrome P450-mediated methylene linker oxidation; assay type: ADME, Microsome
Mus musculus [12] = experiment: Cmax in mouse at 5 mg/kg, sc; assay type: ADME, organism-based; set-up: dose 5 mg/kg, route subcutaneous; details: in vivo; summary of the method: as §2
Mus musculus [13] = experiment: AUC in mouse at 5 mg/kg, sc; assay type: ADME, organism-based, Plasma; set-up: dose 5 mg/kg, route subcutaneous; details: in vivo; summary of the method: as §2
[14] = Drug metabolism in mouse liver microsomes assessed as cytochrome P450-mediated oxidation; assay type: ADME, Microsome
[15] = Drug metabolism in mouse liver microsomes assessed as esterase-mediated hydrolysis; assay type: ADME, Microsome
[16] = target: T4, Prostaglandin E2 receptor EP1 subtype (Mus musculus) (UniProt P35375); experiment: Antagonist activity at mouse EP1 receptor expressed in CHOK1 cells assessed as inhibition of 17PTPGE2-induced calcium influx at >100 uM; assay type: functional, cell-based; details: CHO-K1
T4 sequence (whole entry): T3 sequence (P35375 whole entry)

[17] = Volume of distribution at steady state in mouse at 1 mg/kg, iv; assay type: ADME, organism-based; set-up: dose 1 mg/kg, route intravenous; details: in vivo, read-out: Vdss
Summary of the method: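 Mouse plasma pharmacokinetics after a single intravenous 1 mg/kg dose. Systemic plasma clearance and volume of distribution predicted at steady state were derived from the IV data. A separate oral arm at 10 mg/kg was used for bioavailability.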

[18] = Plasma clearance in mouse at 1 mg/kg, iv; assay type: ADME, organism-based; set-up: dose 1 mg/kg, route intravenous
Summary of the method: (§4)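 Mice were dosed IV at 1 mg/kg or orally at 10 mg/kg. From plasma, the following were derived: systemic plasma clearance, Vss, t1/2 and oral bioavailability (%F).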

[19] = Oral bioavailability in mouse at 10 mg/kg; assay type: ADME, organism-based; details: in vivo; summary of the method: as §4
[20] = Half life in mouse at 1 mg/kg, iv; assay type: ADME, organism-based; set-up: dose 1 mg/kg, route intravenous; details: in vivo
Summary of the method: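 Single intravenous dose of 1 mg/kg given to mice. Half-life was derived from systemic plasma levels. Plasma clearance (CLp) and steady-state volume of distribution (Vss) came from the same study. A separate 10 mg/kg oral arm was run for bioavailability.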

Prostaglandin E2 receptor EP4 subtype, sequence (P32240 whole entry): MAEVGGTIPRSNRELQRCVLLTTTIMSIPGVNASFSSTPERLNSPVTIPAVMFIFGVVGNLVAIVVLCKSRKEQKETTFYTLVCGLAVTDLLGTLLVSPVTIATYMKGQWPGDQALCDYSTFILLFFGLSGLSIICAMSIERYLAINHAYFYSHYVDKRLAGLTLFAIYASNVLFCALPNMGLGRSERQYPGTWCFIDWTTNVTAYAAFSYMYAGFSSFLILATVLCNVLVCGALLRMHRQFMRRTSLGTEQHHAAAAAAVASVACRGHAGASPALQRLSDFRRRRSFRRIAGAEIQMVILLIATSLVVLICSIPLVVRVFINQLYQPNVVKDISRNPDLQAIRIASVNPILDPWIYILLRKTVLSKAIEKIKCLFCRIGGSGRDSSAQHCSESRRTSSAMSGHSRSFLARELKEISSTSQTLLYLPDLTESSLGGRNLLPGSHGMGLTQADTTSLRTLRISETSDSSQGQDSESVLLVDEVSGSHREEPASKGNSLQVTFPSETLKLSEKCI

Row | Compound | Ki [1] | Ki [2] | pIC50 (Thromboxane A2 receptor) | Kd ([3]; read-out: Kd) | Ki [4] | further results
1 | O=C(NC1CC2CCC1C2)c1cccc(Cc2cc(Cl)ccc2OCc2ccc(Cl)cc2F)n1 (stereo not drawn) | > 1000 nM | > 1000 nM | < 6 | 2190 nM | > 1000 nM | –
2 | CCC(C)NC(=O)c1cccc(Cc2cc(Cl)ccc2OCc2ccc(Cl)cc2F)n1 (stereo not drawn) | > 1000 nM | > 1000 nM | < 6 | 1380 nM | > 1000 nM | –
3 | O=C(c1cccc(Cc2cc(Cl)ccc2OCc2ccc(Cl)cc2F)n1)N1CCCC1 | > 1000 nM | > 1000 nM | < 6 | 15800 nM | > 1000 nM | –
4 | NC(=O)c1cccc(Cc2cc(Cl)ccc2OCc2ccc(Cl)cc2F)n1 | > 1000 nM | > 1000 nM | < 6 | 2630 nM | > 1000 nM | –
5 | O=C(NS(=O)(=O)c1ccc(Cl)cc1)c1cccc(Cc2cc(Cl)ccc2OCc2ccc(Cl)cc2F)n1 | > 1000 nM | 107 nM | < 6 | 40.7 nM | > 1000 nM | Tmax (Mus musculus [5]): 2 h; Fu (Plasma): 0.004; Activity (Mus musculus [6]): 27 mmHg; Activity (Mus musculus [7]): 32 mmHg; Drug metabolism [8]: Active; Activity (Mus musculus [9]): inactive; Drug metabolism [10]: Active; Drug metabolism [11]: Active; Cmax (Mus musculus [12]): 504 nM; AUC (Mus musculus [13]): 7.508 µM·h
6 | O=C(NCC1CC1)c1cccc(Cc2cc(Cl)ccc2OCc2ccc(Cl)cc2F)n1 | > 1000 nM | > 1000 nM | < 6 | 549 nM | > 1000 nM | –
7 | CCN(CC)C(=O)c1cccc(Cc2cc(Cl)ccc2OCc2ccc(Cl)cc2F)n1 | > 1000 nM | > 1000 nM | < 6 | 447 nM | > 1000 nM | –
8 | CC(C)(C)NC(=O)c1cccc(Cc2cc(Cl)ccc2OCc2ccc(Cl)cc2F)n1 | > 1000 nM | > 1000 nM | < 6 | 4360 nM | > 1000 nM | –
9 | O=C(NS(=O)(=O)c1cc(Cl)ccc1Cl)c1cccc(Cc2cc(Cl)ccc2OCc2ccc(Cl)cc2F)n1 | > 1000 nM | 204 nM | < 6 | 53.7 nM | > 1000 nM | Kd ([3]; read-out: pKd (converted)): 56.2 nM
10 | CC(C)CNC(=O)c1cccc(Cc2cc(Cl)ccc2OCc2ccc(Cl)cc2F)n1 | > 1000 nM | 214 nM | < 6 | 302 nM | > 1000 nM | Drug metabolism [14]: Active; Fu (Plasma): 0.01; Drug metabolism [15]: Active
11 | O=C(NC1CCC1)c1cccc(Cc2cc(Cl)ccc2OCc2ccc(Cl)cc2F)n1 | > 1000 nM | > 1000 nM | < 6 | 912 nM | > 1000 nM | –
12 | CCCS(=O)(=O)NC(=O)c1cccc(Cc2cc(Cl)ccc2OCc2ccc(Cl)cc2F)n1 | > 1000 nM | > 1000 nM | < 6 | – | > 1000 nM | Activity [16]: inactive
13 | O=C(NS(=O)(=O)c1ccc(Cl)c(Cl)c1)c1cccc(Cc2cc(Cl)ccc2OCc2ccc(Cl)cc2F)n1 | > 1000 nM | 66.1 nM | < 6 | 214 nM | > 1000 nM | –
14 | Cc1ccc(S(=O)(=O)NC(=O)c2cccc(Cc3cc(Cl)ccc3OCc3ccc(Cl)cc3F)n2)cc1 | > 1000 nM | > 1000 nM | < 6 | 214 nM | > 1000 nM | –
15 | O=C(O)c1cccc(Cc2cc(Cl)ccc2OCc2ccc(Cl)cc2F)n1 | > 1000 nM | > 1000 nM | – | 47.9 nM | 1740 nM | Vd [17]: 0.9 L/kg; clearance [18]: 59.2 mL/min/kg; bioavailability [19]: 13.8%; Fu (Plasma): 0.005; half-life [20]: 65 min
